In assay [1] the target is Opioid receptors; mu & delta (Rattus norvegicus) (UniProt P33533+P33535). Briefly: Selectivity for mu opioid receptor over delta opiod receptor in Sprague-Dawley rat brain P2 synaptosome membrane. The assay is classed as tissue-based.
In assay [2] the target is Delta-type opioid receptor (Mus musculus) (UniProt P32300). Briefly: Agonist activity at delta opioid receptor in mouse vas deferens assessed as inhibition of electrically-stimulated muscle contraction at 10000 nM. Format: functional, tissue-based. Also on record: scale not given: the % may be the effect or the level left. Summed up: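 Mouse vas deferens in organ bath, physiological buffer pH 7.5; maximal inhibition of electrically evoked contraction recorded at 10,000 nM.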

Assay [3] has as its target Mu-type opioid receptor (Cavia porcellus, UniProt P97266). Briefly: Agonist activity at mu opioid receptor in Hartley guinea pig ileum assessed as inhibition of electrically-stimulated muscle contraction. The assay is classed as functional, tissue-based. Summed up: (§1)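 Isolated tissue: myenteric plexus longitudinal muscle strips (2–3 cm) from small intestine of male Hartley guinea pigs (μ), or single mouse vas deferens (δ), in organ baths with balanced salt solution, pH 7.5. Inhibition of electrically evoked contraction; IC50 (nM) from dose-response curves, mean ± SE of five to six separate assays.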

Assay [4] addresses Delta-type opioid receptor (Rattus norvegicus, UniProt P33533). Briefly: Displacement of [3H]deltorphin 2 from delta opioid receptor in Sprague-Dawley rat brain P2 synaptosome membrane. Format: tissue-based. Background: Displacement assays read how much labelled ligand stays bound in the presence of the test substance.
Assay [5] has as its target Mu-type opioid receptor (Rattus norvegicus, UniProt P33535). Briefly: Displacement of [3H]DAMGO from mu opioid receptor in Sprague-Dawley rat brain P2 synaptosome membrane. The assay is classed as tissue-based. In short, it runs like this:
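Competition binding at equilibrium (2.5 h, 22 °C) on Sprague-Dawley rat (150–160 g) brain P2 synaptosomes, preincubated 60 min at 22 °C to remove endogenous opioids. Radioligands: 3.5 nM [3H]DAMGO (μ) or 1.9 nM [3H]deltorphin-II (δ); nonspecific with 2 µM unlabeled peptide. GF/C filtration; duplicates, 5–8 doses, several preparations. Ki by Cheng-Prusoff (Kd 3.5 nM DAMGO, 1.4 nM deltorphin-II).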

Assay [6] deals with T1, Delta-type opioid receptor (Mus musculus, UniProt P32300). Briefly: Agonist activity at delta opioid receptor in mouse vas deferens assessed as inhibition of electrically-stimulated muscle contraction. The assay is classed as functional, tissue-based. In short, it runs like this: as §1
For assay [7], the target named is Kappa-type opioid receptor (Cavia porcellus, UniProt P41144). Briefly: Displacement of [3H]U-69593 from kappa opioid receptor in Hartley guinea pig cerebellum P2 synaptosome membrane. The assay is classed as tissue-based.
For assay [8], the target named is T1, Delta-type opioid receptor. Briefly: Antagonist activity at delta opioid receptor in mouse vas deferens assessed as inhibition of deltorphin 2-induced response. The assay is classed as functional, tissue-based. To be noted: read-out: pA2 (converted). In short, it runs like this: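 Single mouse vas deferens in organ bath, pH 7.5 buffer; δ antagonism measured against deltorphin II-induced inhibition of electrically evoked contraction. pA2 from Schild plot: negative log molar concentration needed to double deltorphin II concentration for the original response.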

Where a SMILES comes first, the peptide text is derived from it. [ ]: non-standard residue; d: D form. Dmt = Cc1cc(O)cc(C)c1C[C@H](N)C(=O)O

Chain of Mu-type opioid receptor (Cavia porcellus, UniProt P97266) (P97266 whole entry): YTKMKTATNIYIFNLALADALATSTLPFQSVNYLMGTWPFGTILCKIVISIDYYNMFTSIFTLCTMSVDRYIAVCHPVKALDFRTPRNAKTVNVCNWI
Chain of Delta-type opioid receptor (Rattus norvegicus, UniProt P33533) (P33533 whole entry): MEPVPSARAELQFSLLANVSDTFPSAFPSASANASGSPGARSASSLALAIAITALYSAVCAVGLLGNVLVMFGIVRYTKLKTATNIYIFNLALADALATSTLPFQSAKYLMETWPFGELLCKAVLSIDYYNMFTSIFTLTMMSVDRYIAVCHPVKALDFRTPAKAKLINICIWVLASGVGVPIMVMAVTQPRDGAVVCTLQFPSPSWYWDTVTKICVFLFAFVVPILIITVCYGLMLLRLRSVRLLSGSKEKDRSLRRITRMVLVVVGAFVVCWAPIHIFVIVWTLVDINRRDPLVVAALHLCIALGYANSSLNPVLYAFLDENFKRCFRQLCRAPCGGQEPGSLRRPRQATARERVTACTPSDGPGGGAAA
Chain of Opioid receptors; mu & delta (Rattus norvegicus) (P33533 whole entry, looked up): as the sequence (P33533 whole entry) above
Chain of Opioid receptors; mu & delta (Rattus norvegicus) (P33535 whole entry, looked up): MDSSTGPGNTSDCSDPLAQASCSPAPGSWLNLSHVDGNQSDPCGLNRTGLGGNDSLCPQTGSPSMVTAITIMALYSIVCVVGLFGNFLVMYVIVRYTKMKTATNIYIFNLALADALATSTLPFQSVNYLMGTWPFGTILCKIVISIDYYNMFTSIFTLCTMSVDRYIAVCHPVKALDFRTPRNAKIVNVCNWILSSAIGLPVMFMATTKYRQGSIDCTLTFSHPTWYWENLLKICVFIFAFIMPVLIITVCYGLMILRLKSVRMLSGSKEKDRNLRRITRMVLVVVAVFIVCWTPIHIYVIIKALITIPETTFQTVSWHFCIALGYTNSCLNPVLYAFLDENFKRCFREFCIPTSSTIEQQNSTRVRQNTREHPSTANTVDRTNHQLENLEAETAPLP
Chain of Kappa-type opioid receptor (P41144 whole entry): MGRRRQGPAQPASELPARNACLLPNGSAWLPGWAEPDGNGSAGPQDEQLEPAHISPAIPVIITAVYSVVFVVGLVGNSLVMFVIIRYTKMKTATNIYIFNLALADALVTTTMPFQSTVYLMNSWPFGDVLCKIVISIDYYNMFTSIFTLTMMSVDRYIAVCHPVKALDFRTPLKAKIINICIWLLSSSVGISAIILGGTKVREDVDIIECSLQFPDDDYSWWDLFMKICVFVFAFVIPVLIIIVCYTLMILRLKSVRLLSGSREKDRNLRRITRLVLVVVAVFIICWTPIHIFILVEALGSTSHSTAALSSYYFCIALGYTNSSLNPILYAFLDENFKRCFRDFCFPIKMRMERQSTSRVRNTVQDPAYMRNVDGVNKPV
Chain of Mu-type opioid receptor (Rattus norvegicus, UniProt P33535) (P33535 whole entry): as the sequence (P33535 whole entry, looked up) above
T1 sequence (P32300 whole entry): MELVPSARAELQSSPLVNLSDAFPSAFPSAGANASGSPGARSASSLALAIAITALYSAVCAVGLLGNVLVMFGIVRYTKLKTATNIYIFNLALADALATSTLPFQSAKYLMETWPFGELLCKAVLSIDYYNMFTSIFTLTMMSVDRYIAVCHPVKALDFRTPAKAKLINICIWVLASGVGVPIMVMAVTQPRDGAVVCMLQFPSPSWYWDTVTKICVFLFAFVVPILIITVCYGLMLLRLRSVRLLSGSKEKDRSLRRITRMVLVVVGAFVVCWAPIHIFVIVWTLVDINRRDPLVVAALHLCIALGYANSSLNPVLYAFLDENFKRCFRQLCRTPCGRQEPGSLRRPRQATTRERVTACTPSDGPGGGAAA
Chain of Delta-type opioid receptor (Mus musculus) (P32300 whole entry): as above

Take `Cc1cc(O)ccc1C[C@H](NC(=O)[C@@H]1CCCN1C(=O)[C@@H](N)Cc1c(C)cc(O)cc1C)C(=O)N[C@@H](Cc1ccccc1)C(N)=O`: the Ratio Ki in assay [1] came out at 878. Besides, in assay [2], the Activity was less than 1%.

In general, IC50 refers to the concentration that inhibits the measured activity by half. A word on the Ki: it is the dissociation constant of the complex between target and ligand, obtained from inhibition or displacement. With `Cc1cc(O)cc(C)c1C[C@H](N)C(=O)N1CCC[C@H]1C(=O)N[C@@H](Cc1ccccc1)C(=O)N[C@@H](Cc1ccccc1)C(N)=O`, the IC50 in assay [3] is 0.26 nM; in assay [6] it was 0.59 nM. Moreover, the inhibition constant (Ki) in assay [4] worked out at 99.2 nM; in assay [5] it was 0.26 nM; in assay [7], 489 nM. Also, the Ratio Ki in assay [1] was 382.

On to `Cc1cccc(C)c1C[C@H](NC(=O)[C@@H]1CCCN1C(=O)[C@@H](N)Cc1ccc(O)cc1)C(=O)N[C@@H](Cc1ccccc1)C(N)=O`, for which the IC50 was 0.38 nM in assay [3] and 1.39 nM in assay [6]. Moreover, the values for the Ki in assay [4], in assay [5] and in assay [7] were 1440 nM, 0.044 nM and greater than 4000 nM, respectively. Besides, the Ratio Ki in assay [1] was 32700.

With `CCc1cccc(C)c1C[C@H](NC(=O)[C@@H]1CCCN1C(=O)[C@@H](N)Cc1ccc(O)cc1)C(=O)N[C@@H](Cc1ccccc1)C(N)=O`, the IC50 in assay [3] amounted to 2.35 nM; in assay [6] it was 277 nM. In addition, the results for the Ki in assay [4] and in assay [5] were 491 nM and 0.46 nM, respectively. Further, in assay [1], the Ratio Ki came out at 1070.

Take `Cc1cccc(C(C)C)c1C[C@H](NC(=O)[C@@H]1CCCN1C(=O)[C@@H](N)Cc1ccc(O)cc1)C(=O)N[C@@H](Cc1ccccc1)C(N)=O`: the IC50 in assay [3] came out at 2.74 nM. For the same molecule, the figures for the Ki in assay [4] and in assay [5] were 543 nM and 0.45 nM, respectively. In addition, the Ratio Ki in assay [1] was 1220.

As to `Cc1cc(C)cc(C[C@H](NC(=O)[C@@H]2CCCN2C(=O)[C@@H](N)Cc2c(C)cc(O)cc2C)C(=O)N[C@@H](Cc2ccccc2)C(N)=O)c1`, the IC50 was 14.4 nM in assay [3] and greater than 10000 nM in assay [6]. Also, the Kb in assay [8] is 170 nM. The Ki in assay [4] came out at 11.6 nM; in assay [5], 0.11 nM; in assay [7] it was 830 nM. For the same molecule, the Ratio Ki in assay [1] turned out to be 105. The Activity in assay [2] was greater than 7.1%.

Take `Cc1ccccc1C[C@H](NC(=O)[C@@H]1CCCN1C(=O)[C@@H](N)Cc1ccc(O)cc1)C(=O)N[C@@H](Cc1ccccc1)C(N)=O`: the IC50 in assay [3] was 1.33 nM; in assay [6] it was 15.7 nM. The Ki in assay [4] was 1740 nM; in assay [5] it was 0.22 nM. Further, in assay [1], the Ratio Ki amounted to 7880.

Regarding `Cc1cc(O)cc(C)c1C[C@H](N)C(=O)N1CCC[C@H]1C(=O)N[C@@H](Cc1c(C)cccc1C(C)C)C(=O)N[C@@H](Cc1ccccc1)C(N)=O`, the IC50 in assay [3] was determined as 0.2 nM; in assay [6], 5.56 nM. For the same molecule, the Ki in assay [4] was 4.61 nM; in assay [5] it was 0.32 nM; in assay [7], 205 nM. Also, in assay [1], the Ratio Ki was 14.

As to `CCc1cccc(C)c1C[C@H](NC(=O)[C@@H]1CCCN1C(=O)[C@@H](N)Cc1c(C)cc(O)cc1C)C(=O)N[C@@H](Cc1ccccc1)C(N)=O`, the IC50 in assay [3] was determined as 0.17 nM; in assay [6] it was 0.51 nM. In addition, the Ki was 3.03 nM in assay [4], 0.21 nM in assay [5] and 278 nM in assay [7]. Also, the Ratio Ki in assay [1] stood at 14.

Take `Cc1cccc(C)c1C[C@H](NC(=O)[C@@H]1CCCN1C(=O)[C@@H](N)Cc1c(C)cc(O)cc1C)C(=O)N[C@@H](Cc1ccccc1)C(N)=O`: the IC50 in assay [3] is 0.12 nM. The Kb in assay [8] was 7.08 nM. The results for the Ki in assay [4], in assay [5] and in assay [7] were 2.27 nM, 0.069 nM and 94.2 nM, respectively. The Ratio Ki in assay [1] was determined as 33.

Turning to `Cc1cc(O)cc(C)c1C[C@H](NC(=O)[C@@H]1CCCN1C(=O)[C@@H](N)Cc1ccc(O)cc1)C(=O)N[C@@H](Cc1ccccc1)C(N)=O` (H-YP[Dmt]F-NH2), the 50% inhibitory concentration (IC50) was found to be 541 nM in assay [3] and 978 nM in assay [6]. Besides, the Ki in assay [4] amounted to 3020 nM; in assay [5], 2.63 nM.

On to `Cc1cc(O)ccc1C[C@H](NC(=O)[C@@H]1CCCN1C(=O)[C@@H](N)Cc1ccc(O)cc1)C(=O)N[C@@H](Cc1ccccc1)C(N)=O`, for which the Ratio Ki in assay [1] came out at 1150.

With `Cc1ccccc1C[C@H](NC(=O)[C@@H]1CCCN1C(=O)[C@@H](N)Cc1c(C)cc(O)cc1C)C(=O)N[C@@H](Cc1ccccc1)C(N)=O`, the values for the IC50 in assay [3] and in assay [6] were 0.16 nM and greater than 10000 nM, respectively. Besides, the Kb in assay [8] is 257 nM. Besides, the Ki came out at 4.61 nM in assay [4], 0.18 nM in assay [5] and 176 nM in assay [7]. For the same molecule, the Ratio Ki in assay [1] amounted to 26. Further, the Activity in assay [2] was 0%.

In the case of `Cc1cc(C)cc(C[C@H](NC(=O)[C@@H]2CCCN2C(=O)[C@@H](N)Cc2ccc(O)cc2)C(=O)N[C@@H](Cc2ccccc2)C(N)=O)c1`, the figures for the IC50 in assay [3] and in assay [6] were 389 nM and greater than 10000 nM, respectively. The Ki in assay [4] came out at 3450 nM; in assay [5] it was 6.19 nM. In addition, the Ratio Ki in assay [1] was 558. Further, in assay [2], the Activity is greater than 8%.

`Cc1cc(C)c(C[C@H](NC(=O)[C@@H]2CCCN2C(=O)[C@@H](N)Cc2c(C)cc(O)cc2C)C(=O)N[C@@H](Cc2ccccc2)C(N)=O)c(C)c1`: the IC50 was 0.21 nM in assay [3] and greater than 10000 nM in assay [6]. Besides, the Kb in assay [8] was 0.891 nM. In addition, the Ki came to 1.83 nM in assay [4], 0.18 nM in assay [5] and 172 nM in assay [7]. Besides, the Ratio Ki in assay [1] is 10. Besides, the Activity in assay [2] was greater than 22.2%.

As to `Cc1cc(O)cc(C)c1C[C@H](NC(=O)[C@@H]1CCCN1C(=O)[C@@H](N)Cc1c(C)cc(O)cc1C)C(=O)N[C@@H](Cc1ccccc1)C(N)=O` (H-[Dmt]P[Dmt]F-NH2), the IC50 in assay [3] was 1.94 nM; in assay [6], greater than 10000 nM. Further, in assay [8], the Kb was 87.1 nM. Moreover, the results for the Ki in assay [4], in assay [5] and in assay [7] were 80.8 nM, 0.092 nM and 998 nM, respectively.

For the molecule `Cc1cc(C)c(C[C@H](NC(=O)[C@@H]2CCCN2C(=O)[C@@H](N)Cc2ccc(O)cc2)C(=O)N[C@@H](Cc2ccccc2)C(N)=O)c(C)c1`, the IC50 in assay [3] is 1.9 nM; in assay [6] it was greater than 10000 nM. In addition, the figures for the Ki in assay [4] and in assay [5] were 1360 nM and 0.44 nM, respectively. Moreover, the Ratio Ki in assay [1] is 3090. Moreover, the Activity in assay [2] was greater than 36.2%.

The values are drawn from ChEMBL document CHEMBL1143681, “Bifunctional [2',6'-dimethyl-L-tyrosine1]endomorphin-2 analogues substituted at position 3 with alkylated phenylalanine derivatives yield potent mixed mu-agonist/delta-antagonist and dual mu-agonist/delta-agonist opioid ligands” (J Med Chem, 2007).
